Measurements reported in PubChem BioAssay AID588713 (Southern Research Specialized Biocontainment Screening …, 2011).
Active and inactive are the calls of the source.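 The calls were made as follows: active = log virus titer change below -1, over tenfold drop in progeny titer versus untreated infected control; inactive = the rest.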

These compounds were tested on HEp-2 cells, RSV plaque reduction, virus titer (assay: RSV titer reduction in HEp-2 cells, cell-based, plaque reduction, set 4 (AID 588713)). Details: at 10 µM; active compounds read low.
How it was run: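 Assay system: RSV-infected HEp-2 cells | Also added: RSV Long, MOI 0.1 | Dosing: Test compound with 0.5% DMSO final | Schedule: 48 h compound exposure after 2 h infection, 37 °C | Technique: Plaque titration on fresh HEp-2 under 1% Avicel, 6 days, neutral red stain | Evaluation: Progeny virus titer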

Structure (SMILES)	log virus titer change
COCCCNC(=O)c1ccc(Cn2c(=O)c3ccccc3n(Cc3ccc([N+](=O)[O-])cc3)c2=O)cc1	< -6.18
O=C(O)c1ccc(Cn2c(=O)n(Cc3ccc(C(=O)NCC4COC4)cc3)c(=O)c3ccccc32)cc1	0.68 (inactive)
CN(C)c1ccc(Cn2c(=O)n(Cc3ccc(C(=O)NCC4COC4)cc3)c(=O)c3ccccc32)cc1	< -6.18
CC(C)c1ccc(Cn2c(=O)n(Cc3ccc(C(=O)NCc4ccco4)cc3)c(=O)c3ccccc32)cc1	-2.83
